Measurements from different studies.
Protocols differ between the studies behind these lines.
EGFR: Epidermal growth factor receptor (EGFR, Homo sapiens, UniProt P00533)
EGFR T790M: Epidermal growth factor receptor (EGFR, Homo sapiens, UniProt P00533, T790M)
EGFR L858R/T790M: Epidermal growth factor receptor (EGFR, Homo sapiens, UniProt P00533, L858R/T790M)
EGFR L861Q: Epidermal growth factor receptor (EGFR, Homo sapiens, UniProt P00533, L861Q)
EGFR G719C: Epidermal growth factor receptor (EGFR, Homo sapiens, UniProt P00533, G719C)
EGFR del752-759: Epidermal growth factor receptor (EGFR, Homo sapiens, UniProt P00533, del752-759)
EGFR L858R: Epidermal growth factor receptor (EGFR, Homo sapiens, UniProt P00533, L858R)
EGFR G719S: Epidermal growth factor receptor (EGFR, Homo sapiens, UniProt P00533, G719S)
EGFR del747-750/T751S: Epidermal growth factor receptor (EGFR, Homo sapiens, UniProt P00533, del747-750/T751S)

O=C(Nc1cnn(-c2csc(C(=O)NC3COC3)c2)c1)Nc1ccccc1Cl — remaining activity (EGFR; enzyme activity, inhibitor; 5 µM): 99.7%
COc1cc(-c2cn(C3CCc4ccccc4N(CC(F)(F)F)C3=O)nn2)ccc1-n1ccc(C)n1 (stereo not shown) — remaining binding (EGFR T790M; cell-free assay, competition with immobilised ligand; 1 µM): 59%
C=CC(=O)Nc1cc(Nc2nc(N3CCc4sccc4C3)c3cccnc3n2)c(OC)cc1N1CCN(CCO)CC1 — inhibition (EGFR L858R/T790M; enzyme activity, inhibitor, ELISA; 0.1 µM): 2%
CC(=O)N1CCC(c2ccc(C(=O)NC(=N)N)cc2C(F)(F)F)CC1 — remaining binding (EGFR L861Q; cell-free assay, competition with immobilised ligand; 1 µM): 91%
Cc1cc(NC(=O)c2cccc3cc(-c4cccc5[nH]nc(N)c45)ccc23)ccc1F — activity vs control (EGFR L861Q; enzyme activity, inhibitor; 0.1 µM): 95%
O=C(c1ccc(Nc2ncc(Cl)c(-c3ccc(Cl)s3)n2)cc1)N1CCC(N2CCCC2)CC1 — remaining binding (EGFR T790M; binding, competition with immobilised ligand; 1 µM): 63%
CC/C(=N\NC(=O)NCc1cccc(O)c1)c1ccc(O)c(C)c1O — inhibition (EGFR T790M; enzyme activity, inhibitor; 0.1 µM): 1.5%
Nc1ncnc2occ(-c3ccc(NC(=O)Nc4cc(C(F)(F)F)ccc4F)cc3)c12 — remaining signal (EGFR G719C; cell-free assay; 20 µM): 4.2%
N[C@H]1CCN(c2nccc(-c3cnn4ncccc34)n2)C1 — remaining binding (EGFR T790M; binding; 1 µM): 79%
Cc1ccc(C(=O)NCc2ccsc2)cc1C#Cc1cn(C(C)C)c2ncnc(N)c12 — activity vs control (EGFR; enzyme activity, inhibitor; 1 µM): 86%
CN(c1nccc(-c2cnn3ncccc23)n1)C1CC1 — remaining binding (EGFR del752-759; binding; 1 µM): 100%
Oc1cccc(-c2nc(N3CCOCC3)c3oc4ncccc4c3n2)c1 — remaining signal (EGFR; cell-free assay; 0.5 µM): 83.8%
C[C@@H]1CCN(c2nccc(-c3cnn4ncccc34)n2)C1 — remaining binding (EGFR L858R; binding; 1 µM): 93%
c1nc2c(Nc3ccc4c(c3)OCCO4)nc(Nc3ccc4c(c3)OCCO4)nc2[nH]1 — activity vs control (EGFR; enzyme activity, inhibitor; 10 µM): 3.5%
O=C(Nc1cnc(Oc2ccc(F)cc2)nc1)N1CCc2ncccc2[C@@H]1c1ccc(F)cc1 — remaining binding (Epidermal growth factor receptor (EGFR, Homo sapiens, UniProt P00533, del746-750); cell-free assay, competition with immobilised ligand; 1 µM): 100%
CCC(=O)Nc1cc(Nc2nc(N3CCc4sccc4C3)c3cccnc3n2)c(OC)cc1N1CCN(CC)CC1 — inhibition (EGFR L858R/T790M; enzyme activity, inhibitor, ELISA; 0.1 µM): 19.2%
CCOc1cc2ncnc(Nc3cccc(Br)c3)c2cc1OCC — remaining signal (EGFR; cell-free assay; 0.5 µM): 2.02%
COc1ccnn2ncc(-c3ccnc(N(C)C)n3)c12 — remaining binding (EGFR L858R/T790M; binding; 1 µM): 93%
O=C(Nc1cccnn1)N1CC(C/C=C/c2cncc(Oc3ccc(C(F)(F)F)cn3)n2)C1 — remaining binding (EGFR G719C; cell-free assay, competition with immobilised ligand; 1 µM): 100%
O=C(NCCCN1CCOCC1)c1ccc(Nc2ncc(Cl)c(-c3ccc(Cl)s3)n2)cc1 — remaining binding (EGFR L858R/T790M; binding, competition with immobilised ligand; 1 µM): 55%
CC(C)[C@@H]1NC(=O)[C@H](CCCNC(=N)N)NC(=O)[C@H](Cc2ccc(O)cc2)NC(=O)[C@H](C(C)C)NC(=O)[C@H](C(C)C)NC(=O)[C@H](CCCNC(=N)N)NC(=O)[C@H](CC(=O)O)NC(=O)[C@H](CC(=O)O)NC(=O)CCNC(=O)[C@H](Cc2ccc(O)cc2)NC(=O)[C@H](Cc2ccc(O)cc2)NC(=O)[C@H](Cc2ccccc2)NC(=O)[C@@H](Cc2ccc(O)cc2)NC(=O)CSC[C@@H](C(=O)NCC(N)=O)NC(=O)[C@H](C)NC1=O — kon (EGFR; binding, SPR): 192000 M⁻¹ s⁻¹
Cc1cnn2ncc(-c3ccnc(N(C)C)n3)c2c1 — remaining binding (EGFR L861Q; binding; 1 µM): 70%
COc1cc2ncnc(Nc3cccc(Cl)c3)c2cc1OC — remaining signal (EGFR; cell-free assay; 0.5 µM): 0.718%
CC(C)(C)c1nc(-c2cccc(NS(=O)(=O)c3c(F)cccc3F)c2F)c(-c2ccnc(N)n2)s1 — remaining activity (EGFR; enzyme activity, inhibitor, radiometric; 1 µM): 119%
COc1cc2ncnc(Nc3ccc(Oc4ccccc4)c(C)c3C)c2cc1OC — inhibition (EGFR; enzyme activity, inhibitor; 1 µM): 91%
c1cnn2ncc(-c3ccnc(N4CCC45COC5)n3)c2c1 — remaining binding (EGFR del752-759; binding; 1 µM): 67%
CC(C)[C@@H]1NC(=O)[C@H](CCCNC(=N)N)NC(=O)[C@H](Cc2ccc(O)cc2)NC(=O)[C@H](C(C)C)NC(=O)[C@H](C(C)C)NC(=O)[C@H](CCCNC(=N)N)NC(=O)[C@H](CC(=O)O)NC(=O)[C@H](CC(=O)O)NC(=O)[C@H](C)NC(=O)[C@H](Cc2ccc(O)cc2)NC(=O)[C@H](Cc2ccc(O)cc2)NC(=O)[C@H](Cc2ccccc2)NC(=O)[C@@H](Cc2ccc(O)cc2)NC(=O)CSC[C@@H](C(=O)NCC(N)=O)NC(=O)CC(c2ccccc2)NC1=O (stereo partly shown) — kon (EGFR; binding, SPR): 40200 M⁻¹ s⁻¹
C=C(Cl)C(=O)Nc1cc(Nc2nc(Nc3cnn(C)c3)c3sccc3n2)c(OC)cc1N1CCN(C)CC1 — inhibition (EGFR L858R/T790M; enzyme activity, inhibitor, ELISA; 0.1 µM): 54.1%
Nc1cnc(N2CCc3cc(S(=O)(=O)Nc4c(F)cc(Cl)cc4F)cc(N4CCCC4=O)c32)nc1 — remaining binding (EGFR G719S; cell-free assay, competition with immobilised ligand; 1 µM): 75%
CN(CCCC(F)(F)F)c1nccc(-c2cnn3ncccc23)n1 — remaining binding (EGFR G719S; binding; 1 µM): 98%
COc1cc(-c2cc(-c3ccc(N4CCNCC4)cc3)cnc2N)cc(OC)c1OC — inhibition (EGFR L858R; enzyme activity, inhibitor; 1 µM): 76%
Cn1nc(C(=O)NCc2ccc(C(=O)O)cc2)cc1-c1ccc2[nH]ccc2c1 — remaining binding (EGFR; cell-free assay, competition with immobilised ligand; 0.1 µM): 100%
COc1cnc(Nc2cccc(S(N)(=O)=O)c2)nc1N1CCN(c2ccccc2)C(=O)C1 — remaining binding (EGFR; binding, competition with immobilised ligand; 1 µM): 100%
CCN(CC)CCNC(=O)c1c(C)[nH]c(/C=C2\C(=O)Nc3ccc(Cl)cc32)c1C — remaining signal (EGFR; cell-free assay; 0.5 µM): 97%
Cc1cnc(NC2CCOCC2)nc1-n1cnc(C(=O)NC(CN)c2cc(F)cc(Cl)c2)c1 (stereo not shown) — remaining activity (EGFR L858R/T790M; enzyme activity, inhibitor, radiometric; 1 µM): 109%
CN(C)c1ncnc(-c2ccc3nc(Nc4cc(CN5CCN(C(=O)CC(F)(F)F)CC5)ccn4)[nH]c3c2)c1Cl — remaining binding (EGFR del747-750/T751S; cell-free assay, competition with immobilised ligand; 1 µM): 88%
Cc1cnc(Nc2ccc(C(=O)N3CCC(N4CCCC4)CC3)cc2)nc1-c1cc2ccccc2s1 — remaining binding (EGFR; binding, competition with immobilised ligand; 1 µM): 83%
Cc1ccc(C(=O)Nc2ccc(CN3CCN(C)CC3)c(C(F)(F)F)c2)cc1C#Cc1cnc2cccnn12 — remaining signal (EGFR T790M; cell-free assay; 23.5 nM): 94%
Cc1ccc(NC(=O)c2ccc(C)c(C(F)(F)F)c2)cc1C#Cc1nn(C2CCC(O)CC2)c2ncnc(N)c12 (stereo not shown) — remaining signal (EGFR L858R; cell-free assay; 10 µM): 21%
F[C@@H]1CCN(c2nccc(-c3cnn4ncccc34)n2)C1 — remaining binding (EGFR L858R; binding; 1 µM): 89%
O=C(NCCCN1CCOCC1)c1ccc(Nc2nccc(-c3cc4ccccc4s3)n2)cc1 — remaining binding (EGFR del747-750/T751S; binding, competition with immobilised ligand; 1 µM): 100%
COc1cc2ncnc(Nc3ccc(Oc4ccccc4)cc3C)c2cc1OC — inhibition (EGFR L861Q; enzyme activity, inhibitor; 1 µM): 76%
CNCc1ccccc1-c1csc([C@H](C)Nc2nc(C)nc3cc(OC)c(OC)cc23)c1 — remaining binding (EGFR L858R/T790M; cell-free assay, competition with immobilised ligand; 1 µM): 87%
